For experiment [1], the target named is Tubulin beta chain (Bos taurus) (UniProt Q6B856). The conditions noted are these: 5 uM.
For a further experiment, the target named is Tubulin beta chain (Bos taurus, UniProt Q6B856). The experiment is described as follows: Inhibition of bovine tubulin polymerization. In outline: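 Electrophoretically homogeneous bovine brain tubulin. Polymerization followed spectrophotometrically with a temperature jump from 2-4 °C to 30 °C.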
Another experiment relates to MDA-MB-435. Kind of experiment: In vitro cytotoxicity against human breast MDA-MB-435 cells. In kind it is functional.
In the next experiment the test system is OVCAR-3. Kind of experiment: In vitro cytotoxicity against human ovarian OVCAR-3 cells. In kind it is functional.
The next experiment relates to HCT-116. Kind of experiment: In vitro cytotoxicity against human colon HCT116 cell culture. In kind it is functional.
The subject of another experiment is MCF-10A. The experiment is described as follows: Inhibition of DNA synthesis in MCF-10A cells. The conditions noted are these: Homo sapiens. The class given is functional, cell-based. The gist of the method:
(§1)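 Cells seeded at 10^5/well and grown 24 h at 37 °C, then given inhibitor in DMSO at 3-5 concentrations, 3-4 wells each, for 48 h. [3H]thymidine pulse for 2 h. TCA-precipitated label solubilized in perchloric acid and counted.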

Experiment [2] addresses Epidermal growth factor receptor (Mus musculus, UniProt Q01279). Kind of experiment: Inhibition of epidermal growth factor receptor phosphorylation in BaF3 mouse lymphoid cells. The class given is cell-based. In outline:
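BaF3/EGFR cells serum-starved 24 h, then about 10^7 cells/mL treated 2 h at 37 °C with inhibitor at 3-5 concentrations. Chilled 20 min, then given EGF 100 ng/mL for 7 min on ice. Lysates precipitated on concanavalin A beads, run on SDS/PAGE, and immunoblotted with antiphosphotyrosine using ECL detection.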

In another experiment the test system is CCRF-CEM. The experiment is described as follows: Cytotoxic effect on human leukemia CCRF-CEM cells. In kind it is functional.
Experiment [3] concerns the target Tubulin beta chain (Bos taurus) (UniProt Q6B856). Kind of experiment: Percentage inhibition of binding of [3H]colchicine to tubulin at 50 uM.
In a further experiment the test system is UACC-62. Kind of experiment: In vitro cytotoxicity against human melanoma UACC-62 cells. The class given is functional.
The subject of a further experiment is MCF7. Kind of experiment: Inhibition of DNA synthesis in MCF-7 cells. In kind it is functional, cell-based. The conditions noted are these: Homo sapiens. In outline:
as §1

The next experiment deals with Cancer cell lines. The experiment is described as follows: Mean graph mid point (MGM) for growth inhibition of all human cancer cell lines successfully tested. The class given is functional.
For a further experiment, the system named is SN12C. The experiment is described as follows: In vitro cytotoxicity against human renal SN12C cells. The class given is functional.
A further experiment deals with HOP-62. Kind of experiment: In vitro cytotoxicity against human lung HOP-62 cells. The class given is functional.
The next experiment relates to SF-539. The experiment is described as follows: In vitro cytotoxicity against human CNS SF-539 cells. The class given is functional.
Experiment [4] deals with Tyrosine-protein kinase SYK (Homo sapiens, UniProt P43405). Kind of experiment: In vitro inhibition of Syk protein tyrosine kinase. In kind it is functional. The gist of the method: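 Full-length GST-Syk from baculovirus-infected Sf9 cell lysates, held on glutathione-agarose. Stopped with 10 mM EDTA, beads washed, read by scintillation counting. IC50 determined graphically against DMSO control.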

The next experiment has as its system DU-145. The experiment is described as follows: In vitro cytotoxicity against human prostate DU-145 cells. The class given is functional.
The next experiment relates to cancer cell lines (55). Kind of experiment: Mean graph midpoint (MGM) for growth inhibition of all human cancer cell lines (55). In kind it is functional.

Experimental findings from ChEMBL document CHEMBL1134836, “Design, synthesis, and biological evaluation of a series of lavendustin A analogues that inhibit EGFR and Syk tyrosine kinases, as well as tubulin polymerization” (J Med Chem, 2001) are described below.

pIC50: −log10 of the molar value. Some results are limits rather than exact numbers.

Tubulin beta chain (Bos taurus), sequence (Q6B856 whole entry): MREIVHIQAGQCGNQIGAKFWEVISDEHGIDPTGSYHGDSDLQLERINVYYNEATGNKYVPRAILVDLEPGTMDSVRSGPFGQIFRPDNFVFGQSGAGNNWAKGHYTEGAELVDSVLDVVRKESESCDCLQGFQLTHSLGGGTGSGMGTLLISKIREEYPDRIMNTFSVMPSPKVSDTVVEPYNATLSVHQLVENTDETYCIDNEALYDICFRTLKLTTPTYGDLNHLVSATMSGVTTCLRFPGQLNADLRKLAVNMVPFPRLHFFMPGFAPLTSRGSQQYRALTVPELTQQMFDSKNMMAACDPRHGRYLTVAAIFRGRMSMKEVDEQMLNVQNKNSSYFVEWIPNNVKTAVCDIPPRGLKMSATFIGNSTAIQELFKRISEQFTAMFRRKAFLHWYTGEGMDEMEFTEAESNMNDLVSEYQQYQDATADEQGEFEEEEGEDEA
Tubulin beta chain, sequence (Q6B856 whole entry): as above
Epidermal growth factor receptor, sequence (Q01279 whole entry): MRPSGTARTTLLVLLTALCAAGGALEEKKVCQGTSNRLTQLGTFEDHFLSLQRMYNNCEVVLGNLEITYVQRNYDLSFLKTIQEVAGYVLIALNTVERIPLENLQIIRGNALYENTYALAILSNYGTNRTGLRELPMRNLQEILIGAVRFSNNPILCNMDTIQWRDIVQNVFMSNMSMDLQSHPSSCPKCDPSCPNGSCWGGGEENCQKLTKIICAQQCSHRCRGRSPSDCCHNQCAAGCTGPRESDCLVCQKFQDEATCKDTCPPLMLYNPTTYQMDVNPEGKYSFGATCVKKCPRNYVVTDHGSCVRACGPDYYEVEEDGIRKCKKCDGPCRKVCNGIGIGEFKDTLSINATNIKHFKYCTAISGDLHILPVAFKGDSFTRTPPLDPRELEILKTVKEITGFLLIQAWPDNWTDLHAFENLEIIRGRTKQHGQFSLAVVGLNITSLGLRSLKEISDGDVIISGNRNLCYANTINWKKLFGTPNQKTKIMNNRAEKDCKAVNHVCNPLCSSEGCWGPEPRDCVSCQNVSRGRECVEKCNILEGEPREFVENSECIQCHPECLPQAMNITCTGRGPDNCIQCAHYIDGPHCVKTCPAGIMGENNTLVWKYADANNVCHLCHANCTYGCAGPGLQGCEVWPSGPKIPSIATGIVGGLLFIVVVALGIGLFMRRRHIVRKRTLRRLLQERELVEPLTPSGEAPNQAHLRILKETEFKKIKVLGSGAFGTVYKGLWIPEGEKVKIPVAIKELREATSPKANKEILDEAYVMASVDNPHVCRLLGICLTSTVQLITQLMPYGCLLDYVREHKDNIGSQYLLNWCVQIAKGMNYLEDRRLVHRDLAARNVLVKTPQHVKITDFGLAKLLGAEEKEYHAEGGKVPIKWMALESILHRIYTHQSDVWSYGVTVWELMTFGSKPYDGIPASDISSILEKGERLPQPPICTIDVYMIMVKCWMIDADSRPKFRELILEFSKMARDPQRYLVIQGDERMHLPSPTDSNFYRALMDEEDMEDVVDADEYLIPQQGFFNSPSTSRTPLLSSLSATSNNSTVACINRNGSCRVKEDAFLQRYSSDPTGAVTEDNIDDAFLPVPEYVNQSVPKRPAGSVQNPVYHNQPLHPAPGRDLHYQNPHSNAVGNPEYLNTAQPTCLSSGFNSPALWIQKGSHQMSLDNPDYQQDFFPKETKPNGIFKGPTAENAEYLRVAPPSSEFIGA

On to `COc1ccc(/C=C\c2cc(OC)c(OC)c(OC)c2)cc1O`, for which the Inhibition – broadly, the share of the control response that was lost under treatment – in experiment [1] is 98%.

As to `O=C(NCCc1ccc(F)cc1)c1cc(NCc2cc(O)ccc2O)ccc1O`, the pIC50 (usually the IC50 on a negative log10 scale, so that one unit is a factor of ten) against Tubulin beta chain is 5.40; with MCF-10A, 5.00; in experiment [2] it was 5.40; in the experiment with MCF7, 4.92; in experiment [4], 5.30. The 50% growth inhibitory concentration (GI50) (commonly the concentration giving 50% growth inhibition) in the experiment with MDA-MB-435 amounted to 13 µM; in the experiment with OVCAR-3 it was 11 µM; in the experiment with HCT-116, 9.2 µM; in the experiment with CCRF-CEM, 0.29 µM; with UACC-62 it was 7.8 µM; in the experiment with SN12C it was 7.7 µM. Moreover, the GI50 in the experiment on HOP-62 turned out to be 12 µM; in the experiment on SF-539, 9.2 µM; in the experiment on DU-145 it was 18 µM. The compound further had an Inhibition in [3] of 38%. The MGM in the experiment on Cancer cell lines was determined as 0.35 µM.

As for `CC(C)CCCC(C)[C@H]1CC[C@H]2[C@@H]3CCC4C[C@@H](NC(=O)c5cc(NCc6cc(O)ccc6O)ccc5O)CC[C@]4(C)[C@H]3CC[C@]12C` (stereo not given in full), the pIC50 was below 4.40 against Tubulin beta chain and below 4.30 with MCF7. Moreover, the MGM in the experiment with cancer cell lines (55) is above 100 µM.

Regarding `CCCCCCNC(=O)c1cc(NCc2cc(O)ccc2O)ccc1O`, the pIC50 against Tubulin beta chain was 5.44; in the experiment with MCF-10A, 4.85; in [2] it was 4.85; with MCF7, 4.96. Besides, the GI50 was 15 µM with MDA-MB-435; 4 µM with OVCAR-3; 17 µM in the experiment on HCT-116; 0.56 µM in the experiment with CCRF-CEM; 12 µM with UACC-62; 6.1 µM with SN12C. Besides, the GI50 in the experiment on HOP-62 worked out at 19 µM; in the experiment on SF-539 it was 2.3 µM; with DU-145 it was 15 µM. This compound also gave an Inhibition in experiment [3] of 45%. Besides, the MGM with Cancer cell lines was 8.7 µM.

On to `O=C(NCCN1CCOCC1)c1cc(NCc2cc(O)ccc2O)ccc1O`, for which the pIC50 at Tubulin beta chain was 5.68; in the experiment with MCF-10A, 4.80; in [2], below 4.30; with MCF7 it was 4.85; in experiment [4], 5.82. In addition, the GI50 came out at 13 µM in the experiment on MDA-MB-435; 87 µM with OVCAR-3; 20 µM in the experiment with HCT-116; 1.8 µM with CCRF-CEM; 17 µM in the experiment on UACC-62; 22 µM in the experiment with SN12C. The results for the GI50 in the experiment with SF-539 and with DU-145 were 19 µM and 17 µM, respectively. This compound showed an Inhibition in experiment [3] of 34%. In the experiment with Cancer cell lines, this compound showed an MGM of 19.5 µM.
